Data published in ChEMBL document CHEMBL1165995, “Anti-ischemia steroidal saponins from the seeds of Allium fistulosum” (2010).

Assays:
Format in all cases: functional
Conditions in all cases: Homo sapiens, read-out: Activity
HUVEC [1] = test: Antiischemic activity against hypoxia/reoxygenation-induced cell injury in HUVEC assessed as cell viability at 50 uM by MTT assay
Procedure, shortened: (§1)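 HUVEC given hypoxia/reoxygenation (H/R) injury and treated with saponin at one of six dose groups (0.5, 1, 5, 10, 50, 100 µM). Viability was read by MTT assay, with untreated control cells and H/R-only cells as references. Values are mean ± SEM of three independent experiments, and significance was tested against the H/R group.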

HUVEC [2] = test: Antiischemic activity against hypoxia/reoxygenation-induced cell injury in HUVEC assessed as cell viability at 100 uM by MTT assay; procedure, shortened: as §1
HUVEC [3] = test: Antiischemic activity against hypoxia/reoxygenation-induced cell injury in HUVEC assessed as cell viability at 10 uM by MTT assay; procedure, shortened: as §1
HUVEC [4] = test: Antiischemic activity against hypoxia/reoxygenation-induced cell injury in HUVEC assessed as cell viability at 5 uM by MTT assay; procedure, shortened: as §1
HUVEC [5] = test: Antiischemic activity against hypoxia/reoxygenation-induced cell injury in HUVEC assessed as cell viability at 1 uM by MTT assay; procedure, shortened: as §1
HUVEC [6] = test: Antiischemic activity against hypoxia/reoxygenation-induced cell injury in HUVEC assessed as cell viability at 0.5 uM by MTT assay; procedure, shortened: as §1

`CC1=C(CC[C@H](C)CO[C@@H]2O[C@H](CO)[C@@H](O)[C@H](O)[C@H]2O)O[C@H]2C[C@H]3[C@@H]4CC=C5C[C@@H](O[C@@H]6O[C@H](CO)[C@@H](O[C@@H]7O[C@@H](C)[C@H](O)[C@@H](O)[C@H]7O)[C@H](O)[C@H]6O[C@@H]6O[C@@H](C)[C@H](O)[C@@H](O)[C@H]6O)C(=O)C[C@]5(C)[C@H]4CC[C@]3(C)[C@@H]12` [FISTULOSAPONIN A] showed a viability at 50 µM (HUVEC [1]) of 86.3%, a viability at 100 µM (HUVEC [2]) of 78.2% and a viability at 10 µM (HUVEC [3]) of 82.7%. For the same molecule, the viability at 5 µM (HUVEC [4]) was 80.1%, the viability at 1 µM (HUVEC [5]) was 76.3% and the viability at 0.5 µM (HUVEC [6]) was 59.5%.

With `CC1=C(CC[C@H](C)CO[C@@H]2O[C@H](CO)[C@@H](O)[C@H](O)[C@H]2O)O[C@H]2C[C@H]3[C@@H]4CC=C5C[C@@H](O[C@@H]6O[C@H](CO)[C@@H](O)[C@H](O)[C@H]6O[C@@H]6O[C@H](CO)[C@@H](O)[C@H](O)[C@H]6O[C@@H]6O[C@H](CO)[C@@H](O)[C@H](O)[C@H]6O)[C@H](O)C[C@]5(C)[C@H]4CC[C@]3(C)[C@@H]12` [FISTULOSAPONIN E] the viability at 50 µM (HUVEC [1]) was 75.4%, the viability at 100 µM (HUVEC [2]) was 68% and the viability at 10 µM (HUVEC [3]) was 77.9%. It also gave a viability at 5 µM (HUVEC [4]) of 70.2%, a viability at 1 µM (HUVEC [5]) of 64.3% and a viability at 0.5 µM (HUVEC [6]) of 60.9%.

In the case of `C[C@@H](CC[C@@]1(O)O[C@H]2C[C@H]3[C@@H]4CC=C5C[C@@H](O[C@@H]6O[C@H](CO)[C@@H](O[C@@H]7O[C@@H](C)[C@H](O[C@@H]8O[C@@H](C)[C@H](O)[C@@H](O)[C@H]8O)[C@@H](O)[C@H]7O)[C@H](O)[C@H]6O[C@@H]6O[C@@H](C)[C@H](O)[C@@H](O)[C@H]6O)CC[C@]5(C)[C@H]4CC[C@]3(C)[C@H]2[C@@H]1C)CO[C@@H]1O[C@H](CO)[C@@H](O)[C@H](O)[C@H]1O`, the viability at 50 µM (HUVEC [1]) is reported as 73.6%, the viability at 100 µM (HUVEC [2]) is reported as 62.8% and the viability at 10 µM (HUVEC [3]) is reported as 73.3%. It also gave a viability at 5 µM (HUVEC [4]) of 69.5%, a viability at 1 µM (HUVEC [5]) of 65.2% and a viability at 0.5 µM (HUVEC [6]) of 64%.

With `C[C@@H](CC[C@@]1(O)O[C@H]2C[C@H]3[C@@H]4CC=C5C[C@@H](O[C@@H]6O[C@H](CO)[C@@H](O)[C@H](O)[C@H]6O[C@@H]6O[C@H](CO)[C@@H](O)[C@H](O)[C@H]6O[C@@H]6O[C@H](CO)[C@@H](O)[C@H](O)[C@H]6O)C(=O)C[C@]5(C)[C@H]4CC[C@]3(C)[C@H]2[C@@H]1C)CO[C@@H]1O[C@H](CO)[C@@H](O)[C@H](O)[C@H]1O` [FISTULOSAPONIN D] the viability at 50 µM (HUVEC [1]) was 82.4%, the viability at 100 µM (HUVEC [2]) was 75.6% and the viability at 10 µM (HUVEC [3]) was 79.8%. The viability at 5 µM (HUVEC [4]) was 78.2%, the viability at 1 µM (HUVEC [5]) was 72.6% and the viability at 0.5 µM (HUVEC [6]) was 68.9%.

Work on `C[C@@H](CC[C@@]1(O)O[C@H]2C[C@H]3[C@@H]4CC=C5C[C@@H](O[C@@H]6O[C@H](CO)[C@@H](O)[C@H](O[C@@H]7O[C@H](CO)[C@@H](O)[C@H](O)[C@H]7O)[C@H]6O[C@@H]6O[C@@H](C)[C@H](O)[C@@H](O)[C@H]6O)CC[C@]5(C)[C@H]4CC[C@]3(C)[C@H]2[C@@H]1C)CO[C@@H]1O[C@H](CO)[C@@H](O)[C@H](O)[C@H]1O` [PROTOGRACILLIN] yielded a viability at 50 µM (HUVEC [1]) of 78.2%, a viability at 100 µM (HUVEC [2]) of 68% and a viability at 10 µM (HUVEC [3]) of 77.9%. For the same molecule, the viability at 5 µM (HUVEC [4]) was 75.2%, the viability at 1 µM (HUVEC [5]) was 69.5% and the viability at 0.5 µM (HUVEC [6]) was 60.9%.

In the case of `C[C@@H](CC[C@@]1(O)O[C@H]2C[C@H]3[C@@H]4CC=C5C[C@@H](O[C@@H]6O[C@H](CO)[C@@H](O[C@@H]7O[C@@H](C)[C@H](O)[C@@H](O)[C@H]7O)[C@H](O)[C@H]6O[C@@H]6O[C@@H](C)[C@H](O)[C@@H](O)[C@H]6O)C(=O)C[C@]5(C)[C@H]4CC[C@]3(C)[C@H]2[C@@H]1C)CO[C@@H]1O[C@H](CO)[C@@H](O)[C@H](O)[C@H]1O` [FISTULOSAPONIN B], the viability at 50 µM (HUVEC [1]) is reported as 82.1%, the viability at 100 µM (HUVEC [2]) is reported as 74.8% and the viability at 10 µM (HUVEC [3]) is reported as 79.4%. It also gave a viability at 5 µM (HUVEC [4]) of 77.2%, a viability at 1 µM (HUVEC [5]) of 71.8% and a viability at 0.5 µM (HUVEC [6]) of 65.7%.

`C[C@@H](CC[C@@]1(O)O[C@H]2C[C@H]3[C@@H]4CC=C5C[C@@H](O[C@@H]6O[C@H](CO)[C@@H](O)[C@H](O)[C@H]6O[C@@H]6O[C@H](CO)[C@@H](O)[C@H](O)[C@H]6O[C@@H]6O[C@H](CO)[C@@H](O)[C@H](O)[C@H]6O)[C@H](O)C[C@]5(C)[C@H]4CC[C@]3(C)[C@H]2[C@@H]1C)CO[C@@H]1O[C@H](CO)[C@@H](O)[C@H](O)[C@H]1O` [FISTULOSAPONIN F] gave a viability at 50 µM (HUVEC [1]) of 77.4%, a viability at 100 µM (HUVEC [2]) of 71.2% and a viability at 10 µM (HUVEC [3]) of 75.5%. For the same molecule, the viability at 5 µM (HUVEC [4]) was 74.1%, the viability at 1 µM (HUVEC [5]) was 68.3% and the viability at 0.5 µM (HUVEC [6]) was 62.3%.

`C[C@@H](CC[C@@]1(O)O[C@H]2C[C@H]3[C@@H]4CC=C5C[C@@H](O[C@@H]6O[C@H](CO)[C@@H](O)[C@H](O)[C@H]6O[C@@H]6O[C@@H](C)[C@H](O[C@@H]7O[C@@H](C)[C@H](O)[C@@H](O)[C@H]7O)[C@@H](O)[C@H]6O)C(=O)C[C@]5(C)[C@H]4CC[C@]3(C)[C@H]2[C@@H]1C)CO[C@@H]1O[C@H](CO)[C@@H](O)[C@H](O)[C@H]1O` [FISTULOSAPONIN C] showed a viability at 50 µM (HUVEC [1]) of 84.6%, a viability at 100 µM (HUVEC [2]) of 69.5% and a viability at 10 µM (HUVEC [3]) of 81.2%. It also gave a viability at 5 µM (HUVEC [4]) of 79.7%, a viability at 1 µM (HUVEC [5]) of 74.8% and a viability at 0.5 µM (HUVEC [6]) of 71.7%.

In the case of `C[C@@H](CC[C@@]1(O)O[C@H]2C[C@H]3[C@@H]4CC=C5C[C@@H](O[C@@H]6O[C@H](CO)[C@@H](O[C@@H]7O[C@@H](C)[C@H](O)[C@@H](O)[C@H]7O)[C@H](O)[C@H]6O[C@@H]6O[C@@H](C)[C@H](O)[C@@H](O)[C@H]6O)CC[C@]5(C)[C@H]4CC[C@]3(C)[C@H]2[C@@H]1C)CO[C@@H]1O[C@H](CO)[C@@H](O)[C@H](O)[C@H]1O`, the viability at 50 µM (HUVEC [1]) is reported as 74.3%, the viability at 100 µM (HUVEC [2]) is reported as 68.6% and the viability at 10 µM (HUVEC [3]) is reported as 72.1%. It also gave a viability at 5 µM (HUVEC [4]) of 69.4%, a viability at 1 µM (HUVEC [5]) of 63.5% and a viability at 0.5 µM (HUVEC [6]) of 60.7%.
